Source: ChEMBL document CHEMBL1137716, “Novel modifications in the series of O-(2-phthalimidoethyl)-N-substituted thiocarbamates and their ring-opened congeners as non-nucleoside HIV-1 reverse transcriptase inhibitors” (Eur J Med Chem, 2009)
The source made the active and inactive calls. No rule for the calls is given here.

Legend:
[1] = Selectivity index, ratio of CC50 for human MT4 cells to EC50 for HIV1 3B; type: toxicity, cell-based; conditions: read-out: Ratio CC50/EC50
Procedure, shortened: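 Ratio of CC50 in mock-infected MT-4 cells to EC50 for protection from HIV-1 cytopathogenicity, both read by MTT method.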

[2] = system: Human immunodeficiency virus 1; assay: Antiviral activity against HIV1 3B Y181C/K103N double mutant in human MT4 cells assessed as protection against viral induced cytopathogenicity by MTT assay; type: functional, organism-based
Procedure, shortened: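 MT-4 cells infected with HIV-1 carrying the NNRTI-resistance mutation were assayed for protection from virus-induced cytopathogenicity, read out as cell viability by MTT. EC50 is the compound concentration giving 50% protection. Values are means of three separate experiments, with variation among triplicate samples under 10%. Efavirenz served as the reference.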

[3] = system: Human immunodeficiency virus 1; assay: Antiviral activity against wild type HIV1 3B in human MT4 cells assessed as protection against viral induced cytopathogenicity by MTT assay; type: functional, organism-based; conditions: Human immunodeficiency virus 1, 3B
Procedure, shortened: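 MT-4 cells infected with HIV-1; 50% protection from virus-induced cytopathogenicity read by MTT method; EC50 in micromolar; mean of three separate experiments, triplicate samples varying under 10%.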

[4] = Cytotoxicity against mock-infected human MT4 cells by MTT assay; type: cell-based
Procedure, shortened: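 Mock-infected MT-4 cells, tested in parallel with the antiviral assay; viability read by MTT method; CC50 is the concentration lowering viability by 50%; mean of three separate experiments, triplicate variation under 10%.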

Compound | selectivity ratio [1] | Activity [2] | EC50 [3] [µM] | CC50 [4] [µM]
Cc1ccc2c(c1)C(=O)N(CCOC(=S)Nc1ccc(C)c(Cl)c1)C2=O | 165 | inactive | 0.4 | 66
COc1ccc(CCNC(=S)OCCN2C(=O)c3ccccc3C2=O)cc1OC | > 12.5 | inactive | 8 | > 100
Cc1cccc(C)c1NC(=S)OCCN1C(=O)c2ccccc2C1=O | > 1.3 |  | 75 | > 100
O=C1c2ccccc2C(=O)N1CCOC(=S)Nc1c(Cl)cc(Cl)cc1Cl | > 10 | inactive | 10 | > 100
Cc1ccc(NC(=S)OCCN2C(=O)c3ccccc3C2=O)c(C)c1 | > 16.7 |  | 6 | > 100
O=C1c2ccccc2C(=O)N1CCOC(=S)Nc1cc(F)cc(F)c1 | > 11.1 | inactive | 9 | > 100
O=C(O)c1ccccc1C(=O)NCCOC(=S)Nc1ccc(Cl)c(Cl)c1Cl | > 2.3 | inactive | 44 | > 100
O=C(O)c1ccccc1C(=O)NCCOC(=S)Nc1cc(F)ccc1F | > 2 | inactive | 51 | > 100
COc1ccc(NC(=S)OCCNC(=O)c2ccccc2C(=O)O)cc1OC | > 6.2 |  | 16 | > 100
CC(C)(C)c1ccc2c(c1)C(=O)N(CCOC(=S)Nc1ccc(Cl)cc1)C2=O | 45.8 | inactive | 1.2 | 55
CC(C)(C)CC(C)(C)NC(=S)OCCN1C(=O)c2ccccc2C1=O | > 1.7 | inactive | 60 | > 100
Cc1ccc2c(c1)C(=O)N(CCOC(=S)NC1CCCCC1)C2=O | > 333 | inactive | 0.3 | > 100
COc1ccc(NC(=S)OCCN2C(=O)c3ccccc3C2=O)cc1OC | > 28.6 | inactive | 3.5 | > 100
O=C1c2ccccc2C(=O)N1CCOC(=S)Nc1c(F)cc(F)cc1F | > 50 | inactive | 2 | > 100
CC(COC(=S)Nc1ccc(Cl)cc1)N1C(=O)c2ccccc2C1=O (racemic) |  |  | 0.05 | 
O=C1c2ccccc2C(=O)N1CCOC(=S)NC1CC1 |  |  | > 100 | > 100

Compound | selectivity ratio [1] | Activity [2] | EC50 [3] [µM] | CC50 [4] [µM]
O=C1c2ccccc2C(=O)N1CCOC(=S)Nc1cc(Cl)ccc1Cl | > 2.4 |  | 42 | > 100
Cc1ccc(Cl)cc1NC(=S)OCCNC(=O)c1ccccc1C(=O)O | > 3.3 |  | 30 | > 100
C[C@@H](COC(=S)Nc1ccc(Cl)cc1)N1C(=O)c2ccccc2C1=O | 420 | inactive | 0.2 | 84
O=C1c2ccccc2C(=O)N1CCOC(=S)Nc1cc(F)ccc1F | > 12.5 | inactive | 8 | > 100
O=C1c2ccccc2C(=O)N1CCOC(=S)Nc1ccc(I)cc1 |  |  | 0.02 | 
COc1ccc(CCNC(=S)OCCNC(=O)c2ccccc2C(=O)O)cc1OC | 1.6 | inactive | 63 | 100
COc1ccc(NC(=S)OCCN2C(=O)c3ccccc3C2=O)cc1 |  |  | 0.03 | 
Cc1ccc2c(c1)C(=O)N(CCOC(=S)Nc1ccc(Cl)c(C(F)(F)F)c1)C2=O | 17.9 | inactive | 2.4 | 43
CCc1ccc(NC(=S)OCCN2C(=O)c3ccccc3C2=O)cc1 |  |  | 0.08 | 
O=C(O)c1ccccc1C(=O)NCCOC(=S)Nc1c(F)cc(F)cc1F | > 13.9 | inactive | 7.2 | > 100
O=C1c2ccccc2C(=O)N1CCOC(=S)Nc1cccc(Cl)c1Cl | > 3.3 |  | 30 | > 100
COc1ccc(C)cc1NC(=S)OCCNC(=O)c1ccccc1C(=O)O | > 1.1 |  | 88 | > 100
O=C1c2ccccc2C(=O)N1CCOC(=S)NCCc1ccccc1 | > 10.9 | inactive | 9.2 | > 100
Cc1ccc2c(c1)C(=O)N(CCOC(=S)Nc1ccc(Cl)c(Cl)c1)C2=O | 250 | inactive | 0.2 | 50
Cc1ccc(NC(=S)OCCNC(=O)c2ccccc2C(=O)O)c(C)c1 | > 1.9 |  | 53 | > 100
O=C1c2ccccc2C(=O)N1CCOC(=S)Nc1c(F)c(F)cc(F)c1F | > 10 | inactive | 10 | > 100
